Laboratory results taken from ChEMBL document CHEMBL1149648, “Norcantharimides, synthesis and anticancer activity: Synthesis of new norcantharidin analogues and their anticancer evaluation” (2007).

How the values were obtained:
Assay type in all cases: functional
[1] = system: MCF7; assay: Cytotoxicity against human MCF7 cells at 100 uM after 72 hrs by MTT assay; conditions: MCF7, 72 h
In short: (§1)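 Log-phase cells in DMEM with 10% FBS (37 °C, 5% CO2) were plated in duplicate at 2500–4000 cells/well. Agent was added 24 h later at a fixed final concentration of 100 µM and left for 72 h continuous exposure. Read-out was MTT absorbance at 540 nm, expressed as percent growth inhibition, where 100% means total growth inhibition.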

[2] = system: DU-145; assay: Cytotoxicity against human DU145 cells at 100 uM after 72 hrs by MTT assay; conditions: DU-145, 72 h; in short: as §1
[3] = system: SW480; assay: Cytotoxicity against human SW480 cells at 100 uM after 72 hrs by MTT assay; conditions: SW480, 72 h; in short: as §1
[4] = Cytotoxicity against human BE2C cells at 100 uM after 72 hrs by MTT assay; conditions: BE(2)-C; in short: as §1
[5] = Cytotoxicity against human SJG2 cells at 100 uM after 72 hrs by MTT assay; conditions: SJ-G2, 72 h; in short: as §1
[6] = system: HT-29; assay: Cytotoxicity against human HT29 cells at 100 uM after 72 hrs by MTT assay; conditions: HT-29, 72 h; in short: as §1
[7] = system: A2780; assay: Cytotoxicity against human A2780 cells at 100 uM after 72 hrs by MTT assay; conditions: A2780, 72 h; in short: as §1
[8] = system: A-431; assay: Cytotoxicity against human A431 cells at 100 uM after 72 hrs by MTT assay; conditions: A-431, 72 h; in short: as §1
[9] = system: NCI-H460; assay: Cytotoxicity against human H460 cells at 100 uM after 72 hrs by MTT assay; conditions: NCI-H460, 72 h; in short: as §1
[10] = system: MCF7; assay: Cytotoxicity against human MCF7 cells after 72 hrs by MTT assay; conditions: MCF7, 72 h
In short: (§2)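 Cells were grown in DMEM with 10% FBS, bicarbonate, penicillin/streptomycin and 4 mM glutamine at 37 °C under 5% CO2. Log-phase cells were plated in duplicate at 2500–4000 cells/well. After 24 h, medium with or without agent was added (stocks in DMSO or water). Growth inhibition was read by MTT at 540 nm after 72 h continuous exposure. Values are means (SEM) of 3–6 experiments.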

[11] = system: A-431; assay: Cytotoxicity against human A431 cells after 72 hrs by MTT assay; conditions: A-431, 72 h; in short: as §2
[12] = system: DU-145; assay: Cytotoxicity against human DU145 cells after 72 hrs by MTT assay; conditions: DU-145, 72 h; in short: as §2
[13] = Cytotoxicity against human SJG2 cells after 72 hrs by MTT assay; conditions: SJ-G2, 72 h; in short: as §2
[14] = system: A2780; assay: Cytotoxicity against human A2780 cells after 72 hrs by MTT assay; conditions: A2780, 72 h; in short: as §2
[15] = system: HT-29; assay: Cytotoxicity against human HT29 cells after 72 hrs by MTT assay; conditions: HT-29, 72 h; in short: as §2
[16] = system: SW480; assay: Cytotoxicity against human SW480 cells after 72 hrs by MTT assay; conditions: SW480, 72 h; in short: as §2
[17] = system: NCI-H460; assay: Cytotoxicity against human H460 cells after 72 hrs by MTT assay; conditions: NCI-H460, 72 h; in short: as §2
[18] = Cytotoxicity against human BE2C cells after 72 hrs by MTT assay; conditions: BE(2)-C
In short: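 Cells cultured in DMEM with 10% FBS, bicarbonate, penicillin, streptomycin and 4 mM glutamine at 37 °C, 5% CO2. Log-phase cells plated in duplicate at 2500–4000/well; test agent (DMSO stock) added 24 h later. After 72 h continuous exposure, MTT read at 540 nm; means of 3–6 experiments.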

## CCCCCCCCN1C(=O)[C@@H]2[C@H](C1=O)[C@@H]1CC[C@H]2O1
[1]
  inhibition at 100 µM: 88%
[2]
  inhibition at 100 µM: 44%
[3]
  inhibition at 100 µM: 65%
[4]
  inhibition at 100 µM: 68%
[5]
  inhibition at 100 µM: 54%
[6]
  inhibition at 100 µM: 70%
[7]
  inhibition at 100 µM: 50%
[8]
  inhibition at 100 µM: 61%
[9]
  inhibition at 100 µM: < 10%

## CCCCCCCCCCCCN1C(=O)[C@@H]2[C@H](C1=O)[C@@H]1CC[C@H]2O1
[1]
  inhibition at 100 µM: 52%
[2]
  inhibition at 100 µM: 66%
[3]
  inhibition at 100 µM: 55%
[4]
  inhibition at 100 µM: 40%
[5]
  inhibition at 100 µM: 58%
[6]
  inhibition at 100 µM: 25%
[7]
  inhibition at 100 µM: 40%
[8]
  inhibition at 100 µM: 35%
[9]
  inhibition at 100 µM: 53%

## CCCN1C(=O)[C@@H]2[C@H](C1=O)[C@@H]1CC[C@H]2O1
[1]
  inhibition at 100 µM: < 10%
[2]
  inhibition at 100 µM: < 10%
[3]
  inhibition at 100 µM: 45%
[4]
  inhibition at 100 µM: < 10%
[5]
  inhibition at 100 µM: < 10%
[6]
  inhibition at 100 µM: 16%
[7]
  inhibition at 100 µM: < 10%
[8]
  inhibition at 100 µM: < 10%
[9]
  inhibition at 100 µM: < 10%

## CCC(C)N1C(=O)[C@@H]2[C@H](C1=O)[C@@H]1CC[C@H]2O1 (stereo partly drawn)
[1]
  inhibition at 100 µM: < 10%
[2]
  inhibition at 100 µM: < 10%
[3]
  inhibition at 100 µM: < 10%
[4]
  inhibition at 100 µM: < 10%
[5]
  inhibition at 100 µM: < 10%
[6]
  inhibition at 100 µM: < 10%
[7]
  inhibition at 100 µM: < 10%
[8]
  inhibition at 100 µM: < 10%
[9]
  inhibition at 100 µM: < 10%

## CCCCCCN1C(=O)[C@@H]2[C@H](C1=O)[C@@H]1CC[C@H]2O1
[1]
  inhibition at 100 µM: < 10%
[2]
  inhibition at 100 µM: < 10%
[3]
  inhibition at 100 µM: < 10%
[4]
  inhibition at 100 µM: < 10%
[5]
  inhibition at 100 µM: < 10%
[6]
  inhibition at 100 µM: < 10%
[7]
  inhibition at 100 µM: < 10%
[8]
  inhibition at 100 µM: < 10%
[9]
  inhibition at 100 µM: < 10%

## C=CCCN1C(=O)[C@@H]2[C@H](C1=O)[C@@H]1CC[C@H]2O1
[1]
  inhibition at 100 µM: < 10%
[2]
  inhibition at 100 µM: < 10%
[3]
  inhibition at 100 µM: < 10%
[4]
  inhibition at 100 µM: < 10%
[5]
  inhibition at 100 µM: < 10%
[6]
  inhibition at 100 µM: < 10%
[7]
  inhibition at 100 µM: < 10%
[8]
  inhibition at 100 µM: < 10%
[9]
  inhibition at 100 µM: < 10%

## O=C1[C@@H]2[C@H](C(=O)N1CC(O)CO)[C@@H]1CC[C@H]2O1 (stereo partly drawn)
[10]
  GI50: 46 µM
[1]
  inhibition at 100 µM: > 100%
[2]
  inhibition at 100 µM: 67%
[3]
  inhibition at 100 µM: 69%
[11]
  GI50: > 100 µM
[4]
  inhibition at 100 µM: 73%
[5]
  inhibition at 100 µM: 27%
[12]
  GI50: > 100 µM
[6]
  inhibition at 100 µM: 39%
[13]
  GI50: > 100 µM
[14]
  GI50: 59 µM
[15]
  GI50: > 100 µM
[7]
  inhibition at 100 µM: > 100%
[16]
  GI50: 62 µM
[8]
  inhibition at 100 µM: 60%
[17]
  GI50: > 100 µM
[9]
  inhibition at 100 µM: 32%

## COC(CO)CN1C(=O)[C@@H]2[C@H](C1=O)[C@@H]1CC[C@H]2O1 (stereo partly drawn)
[1]
  inhibition at 100 µM: 33%
[2]
  inhibition at 100 µM: < 10%
[3]
  inhibition at 100 µM: < 10%
[4]
  inhibition at 100 µM: < 10%
[5]
  inhibition at 100 µM: < 10%
[6]
  inhibition at 100 µM: 12%
[7]
  inhibition at 100 µM: < 10%
[8]
  inhibition at 100 µM: < 10%
[9]
  inhibition at 100 µM: < 10%

## CCCCN1C(=O)[C@@H]2[C@H](C1=O)[C@@H]1CC[C@H]2O1
[1]
  inhibition at 100 µM: < 10%
[2]
  inhibition at 100 µM: < 10%
[3]
  inhibition at 100 µM: < 10%
[4]
  inhibition at 100 µM: < 10%
[5]
  inhibition at 100 µM: < 10%
[6]
  inhibition at 100 µM: < 10%
[7]
  inhibition at 100 µM: < 10%
[8]
  inhibition at 100 µM: < 10%
[9]
  inhibition at 100 µM: < 10%

## CCCCCCCCCCN1C(=O)[C@@H]2[C@H](C1=O)[C@@H]1CC[C@H]2O1
[1]
  inhibition at 100 µM: 44%
[2]
  inhibition at 100 µM: 83%
[3]
  inhibition at 100 µM: 59%
[4]
  inhibition at 100 µM: 39%
[5]
  inhibition at 100 µM: 72%
[6]
  inhibition at 100 µM: 20%
[7]
  inhibition at 100 µM: 44%
[8]
  inhibition at 100 µM: 52%
[9]
  inhibition at 100 µM: > 100%

## O=C1[C@@H]2[C@H](C(=O)N1C1CCCCC1)[C@@H]1CC[C@H]2O1
[1]
  inhibition at 100 µM: < 10%
[2]
  inhibition at 100 µM: < 10%
[3]
  inhibition at 100 µM: < 10%
[4]
  inhibition at 100 µM: < 10%
[5]
  inhibition at 100 µM: < 10%
[6]
  inhibition at 100 µM: < 10%
[7]
  inhibition at 100 µM: < 10%
[8]
  inhibition at 100 µM: < 10%
[9]
  inhibition at 100 µM: < 10%

## O=C1[C@@H]2[C@H](C(=O)N1CC1CO1)[C@@H]1CC[C@H]2O1 (stereo partly drawn)
[1]
  inhibition at 100 µM: 10%
[2]
  inhibition at 100 µM: 22%
[3]
  inhibition at 100 µM: 30%
[4]
  inhibition at 100 µM: 20%
[5]
  inhibition at 100 µM: 25%
[6]
  inhibition at 100 µM: 25%
[7]
  inhibition at 100 µM: 40%
[8]
  inhibition at 100 µM: 40%
[9]
  inhibition at 100 µM: 17%

## C=CCN1C(=O)[C@@H]2[C@H](C1=O)[C@@H]1CC[C@H]2O1
[10]
  GI50: 80 µM
[1]
  inhibition at 100 µM: 96%
[2]
  inhibition at 100 µM: 15%
[3]
  inhibition at 100 µM: 50%
[4]
  inhibition at 100 µM: 62%
[5]
  inhibition at 100 µM: 2%
[6]
  inhibition at 100 µM: 19%
[7]
  inhibition at 100 µM: 67%
[8]
  inhibition at 100 µM: 32%
[9]
  inhibition at 100 µM: 20%

## CCCCCCCCCCCCCCCCCCN1C(=O)[C@@H]2[C@H](C1=O)[C@@H]1CC[C@H]2O1
[1]
  inhibition at 100 µM: < 10%
[2]
  inhibition at 100 µM: < 10%
[3]
  inhibition at 100 µM: < 10%
[4]
  inhibition at 100 µM: < 10%
[5]
  inhibition at 100 µM: < 10%
[6]
  inhibition at 100 µM: < 10%
[7]
  inhibition at 100 µM: < 10%
[8]
  inhibition at 100 µM: < 10%
[9]
  inhibition at 100 µM: < 10%

## C[C@@]12C(=O)OC(=O)[C@]1(C)[C@H]1CC[C@@H]2O1 [CANTHARIDIN]
[10]
  GI50: 7.5 µM
[11]
  GI50: 2.9 µM
[12]
  GI50: 2.1 µM
[13]
  GI50: 1.7 µM
[14]
  GI50: 4.4 µM
[15]
  GI50: 3.2 µM
[16]
  GI50: 4.5 µM
[17]
  GI50: 3.3 µM
[18]
  GI50: 3.7 µM

## O=C1OC(=O)C2C3CCC(O3)C12 (stereo not drawn) [DEMETHYL-CANTHARIDIN]
[10]
  GI50: 68 µM
[11]
  GI50: 31 µM
[12]
  GI50: 28 µM
[13]
  GI50: 23 µM
[14]
  GI50: 38 µM
[15]
  GI50: 57 µM
[16]
  GI50: 44 µM
[17]
  GI50: 45 µM
[18]
  GI50: 43 µM
